Read-outs that look alike come from different tables or passages of the source. A value given as a limit tells only on which side of the number the result lay.

Consider 14 compounds from publication PMC4545412 (Planta medica, 2015).

In one data set the target is NF-κB p65 subunit (Homo sapiens, UniProt Q04206). Briefly: Enzyme-based ELISA NF-κB. The class given is biochemical.
For data set [1], the system named is human colon cancer (HT-29) cell line. Kind of data set: Cytotoxicity assay against HT-29 human colon cancer cells. Conditions: for HT-29 ED50: HT-29 human colon cancer cells, > 20 µM considered inactive.
Data set [2] deals with Plasmodium falciparum Dd2. Briefly: Antimalarial bioassay, 72 h parasite growth assay. In kind it is cell-based. The settings on record: DD2, read-out: P. falciparum IC50. A digest of the protocol:
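72 h growth assay of test compounds on the drug-resistant Dd2 strain of Plasmodium falciparum, following an earlier protocol with minor modifications. Artemisinin was the positive control.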

Data set [3] deals with human colon cancer (HT-29) cell line.
The next data set has as its system Plasmodium falciparum. The settings on record: cited from earlier work.
The test system of data set [4] is Candida albicans (ATCC 18804). Kind of data set: Antifungal bioassay, growth of the pathogenic yeast. In kind it is cell-based. The settings on record: ATCC18804, read-out: growth inhibition of C. albicans cells.
A further data set relates to P. falciparum strain 3D7. Conditions: read-out: IC50, in vitro antimalarial activity; cited from earlier work.
Setting [5] is: read-out: NF-κB (p65) IC50, enzyme-based ELISA, > 20 µM considered inactive.

Sequence of NF-κB p65 subunit (Q04206 whole entry): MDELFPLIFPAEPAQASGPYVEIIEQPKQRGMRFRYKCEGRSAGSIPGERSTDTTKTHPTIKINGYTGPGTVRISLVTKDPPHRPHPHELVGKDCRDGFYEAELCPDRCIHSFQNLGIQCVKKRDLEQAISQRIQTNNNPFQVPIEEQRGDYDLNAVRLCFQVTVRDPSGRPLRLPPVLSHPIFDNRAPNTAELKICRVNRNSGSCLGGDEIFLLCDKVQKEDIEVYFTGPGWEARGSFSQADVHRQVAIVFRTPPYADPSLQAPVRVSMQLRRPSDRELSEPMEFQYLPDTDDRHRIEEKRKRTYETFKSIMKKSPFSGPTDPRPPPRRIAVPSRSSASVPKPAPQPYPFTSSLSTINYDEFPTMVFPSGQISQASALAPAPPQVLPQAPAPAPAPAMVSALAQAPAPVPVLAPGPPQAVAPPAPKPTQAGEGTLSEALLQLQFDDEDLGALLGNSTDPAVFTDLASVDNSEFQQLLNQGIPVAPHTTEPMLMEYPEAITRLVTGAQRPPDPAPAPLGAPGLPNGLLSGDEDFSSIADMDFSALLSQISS

Usually IC50 stands for the midpoint of a concentration-inhibition curve. As for `C=C(C)C1CCC2(CO)CCC3(C)C(CCC4C5(C)CCC(OC(=O)/C=C\c6ccc(O)cc6)C(C)(CO)C5CCC43C)C12` (stereo not drawn) [Compound 3, 3-O-(Z)-p-coumaroyl-23-hydroxy-3-epi-betulin], the IC50 at NF-κB p65 subunit (setting [5]) is over 20 µM. The “HT-29 ED50” value in data set [1] is recorded as 3.3 µM.
As to `C=C(C)C1CCC2(CO)CCC3(C)C(CCC4C5(C)CCC(OC(=O)/C=C/c6ccc(O)cc6)C(C)(CO)C5CCC43C)C12` (stereo not drawn) [Compound 2, 3-O-(E)-p-coumaroyl-23-hydroxy-3-epi-betulin], the IC50 at NF-κB p65 subunit (setting [5]) was over 20 µM. The “cytotoxic effect against HT-29 cells (in words)” value in data set [1] (HT-29 cells) is “marginal cytotoxic effects”. The “HT-29 ED50” value in data set [1] stood at 13.2 µM.
Regarding `C=C(C)[C@@H]1CC[C@]2(CO)CC[C@]3(C)[C@H](CC[C@@H]4[C@@]5(C)CC[C@H](O)C(C)(C)[C@@H]5CC[C@]43C)[C@@H]12` [Compound 6, betulin], the IC50 on NF-κB p65 subunit is over 20 µM; in data set [2], over 10 µM. Besides, in data set [1], the “HT-29 ED50” value is given as over 20 µM.
On to `C=C(C)C1CCC2(CO)CCC3(C)C(CCC4C5(C)CCC(OC(=O)/C=C/c6ccc(O)cc6)C(C)(CO)C5CCC43C)C12` (stereo not drawn) [Compound 1, 3-O-(E)-p-coumaroyl-23-hydroxybetulin], for which the 50% inhibitory concentration (IC50) on NF-κB p65 subunit (setting [5]) was over 20 µM. Also, in data set [1], the “HT-29 ED50” value is given as over 20 µM.
For `C=C(C)[C@@H]1CC[C@]2(CO)CC[C@]3(C)[C@H](CC[C@@H]4[C@@]5(C)CC[C@H](O)[C@@](C)(CO)[C@@H]5CC[C@]43C)[C@@H]12` [Compound 9, 23-hydroxybetulin], the IC50 on NF-κB p65 subunit (setting [5]) was found to be 4 µM. For the same compound, the “HT-29 ED50” value in data set [1] is on record as over 20 µM.
As to `C=C(C)C1CCC2(CO)CCC3(C)C(CCC4C5(C)CCC(O)C(C)(COC(=O)/C=C/c6ccc(O)cc6)C5CCC43C)C12` (stereo not drawn) [Compound 4, 23-O-(E)-p-coumaroyl-23-hydroxybetulin], the IC50 on NF-κB p65 subunit (setting [5]) was over 20 µM. Besides, in data set [1], the “HT-29 ED50” value is over 20 µM.
With `CC(=O)O[C@H]1C(=O)[C@@]2(C)[C@H]([C@H](OC(=O)c3ccccc3)[C@]3(O)C[C@H](OC(=O)[C@H](O)[C@@H](NC(=O)c4ccccc4)c4ccccc4)C(C)=C1C3(C)C)[C@]1(OC(C)=O)CO[C@@H]1C[C@@H]2O` [Paclitaxel, reference compound], the “HT-29 ED50” value in data set [1] is reported as 0.001 µM.
Take `C=C(C)C1CCC2(CO)CCC3(C)C(CCC4C5(C)CCC(O)C(C)(COC(=O)/C=C\c6ccc(O)cc6)C5CCC43C)C12` (stereo not drawn) [Compound 5, 23-O-(Z)-p-coumaroyl-23-hydroxybetulin]: the 50% inhibitory concentration (IC50) at NF-κB p65 subunit (setting [5]) is over 20 µM. Further, the “cytotoxic effect against HT-29 cells (in words)” value in data set [3] is listed as “marginal cytotoxic effects”. Besides, in data set [1], the “HT-29 ED50” value is given as 18.4 µM.
As to O-tigloylcyclovirobuxeine-B, in the data set with Plasmodium falciparum, the “IC50, in vitro antiplasmodial activity” value was 0.46 µg/mL. Further, the IC50 in the data set on Plasmodium falciparum (read-out: IC50, in vitro antiplasmodial activity) is 0.92 µM.
As for “N-3-benzoyldihydrocyclomicrophylline F [Compound 7]”, the half-maximal inhibitory concentration (IC50) at NF-κB p65 subunit (setting [5]) is over 20 µM. Moreover, the “HT-29 ED50” value in data set [1] came to 1.9 µM.
As a reminder, the inhibition is the relative decrease from the control value, in per cent. `C[C@@H]1[C@H](O)[C@@H](C)/C=C/C=C/C=C/C=C/C=C/C=C/C=C/[C@H](O[C@@H]2O[C@H](C)[C@@H](O)[C@H](N)[C@@H]2O)C[C@@H]2O[C@](O)(C[C@@H](O)C[C@@H](O)[C@H](O)CC[C@@H](O)C[C@@H](O)CC(=O)O[C@H]1C)C[C@H](O)[C@H]2C(=O)O` [amphotericin B]: the inhibition at 200 µg/mL in data set [4] came out at 100%.
Regarding `C[C@@H]1CC[C@H]2[C@@H](C)C(=O)O[C@@H]3O[C@@]4(C)CC[C@@H]1[C@]32OO4` [Artemisinin, reference compound], the IC50 in data set [2] turned out to be 0.0007 µM.
As for `C=C(C)[C@@H]1CC[C@]2(C(=O)OC)CC[C@]3(C)[C@H](CC[C@@H]4[C@@]5(C)CC[C@H](O)C(C)(C)[C@@H]5CC[C@]43C)[C@@H]12` [its methylate], the IC50 with P. falciparum strain 3D7 was 7 µM.
For `C=C(C)[C@@H]1CC[C@]2(COC(C)=O)CC[C@]3(C)[C@H](CC[C@@H]4[C@@]5(C)CC[C@H](OC(C)=O)C(C)(C)[C@@H]5CC[C@]43C)[C@@H]12` [Compound 8, 3,28-O-diacetylbetulin], on NF-κB p65 subunit (setting [5]), the IC50 was over 20 µM. The “HT-29 ED50” value in data set [1] is given as over 20 µM.
